The target in one data set is T1, P450 2B4 wild type (Oryctolagus cuniculus, UniProt P00178).
T1 sequence (P00178 with tags, fused parts or gaps limits assumed): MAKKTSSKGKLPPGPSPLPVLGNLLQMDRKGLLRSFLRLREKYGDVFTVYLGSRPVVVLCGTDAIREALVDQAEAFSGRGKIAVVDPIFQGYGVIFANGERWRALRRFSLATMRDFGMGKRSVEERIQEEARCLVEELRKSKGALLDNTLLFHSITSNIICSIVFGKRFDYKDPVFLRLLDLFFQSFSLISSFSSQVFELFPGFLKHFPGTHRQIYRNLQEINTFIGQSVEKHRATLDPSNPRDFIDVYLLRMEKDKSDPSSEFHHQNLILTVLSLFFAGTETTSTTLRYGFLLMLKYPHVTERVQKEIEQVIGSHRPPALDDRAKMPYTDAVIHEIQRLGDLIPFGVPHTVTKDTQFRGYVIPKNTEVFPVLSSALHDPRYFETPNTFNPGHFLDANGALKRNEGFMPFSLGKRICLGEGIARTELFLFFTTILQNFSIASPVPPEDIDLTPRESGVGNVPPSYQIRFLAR
The experiment in a line: Inhibition of 7-EFC O-deethylation by imidazole inhibitors. It counts as biochemical, rabbit (Oryctolagus cuniculus).

Data set [1] concerns the target T2, P450 2B4 H172A (Oryctolagus cuniculus, UniProt P00178, H172A).
T2 sequence (P00178 with tags, fused parts or gaps H172A limits assumed): T1 sequence (P00178 with tags, fused parts or gaps limits assumed) with H153A
The data set is described as above. The data set is classed as biochemical, rabbit (Oryctolagus cuniculus).

Data set [2] has as its target T3, P450 2B4 H172Q (Oryctolagus cuniculus, UniProt P00178, H172Q).
T3 sequence (P00178 with tags, fused parts or gaps H172Q limits assumed): T1 sequence (P00178 with tags, fused parts or gaps limits assumed) with H153Q
The data set is described as above. The data set is classed as biochemical, rabbit (Oryctolagus cuniculus).

The target in another data set is T4, P450 2B4 L437A (Oryctolagus cuniculus, UniProt P00178, L437A).
T4 sequence (P00178 with tags, fused parts or gaps L437A limits assumed): T1 sequence (P00178 with tags, fused parts or gaps limits assumed) with L418A
The description is as above. Particulars: rabbit, pH 7.4, probe 7-EFC (50 μM), O-deethylation. It counts as biochemical, rabbit (Oryctolagus cuniculus).

For data set [3], the target named is T5, P450 2B4 E474D (Oryctolagus cuniculus, UniProt P00178, E474D).
T5 sequence (P00178 with tags, fused parts or gaps E474D limits assumed): T1 sequence (P00178 with tags, fused parts or gaps limits assumed) with E455D
The data set is described as above. It counts as biochemical, rabbit (Oryctolagus cuniculus).

A further data set has as its target T6, P450 2B4 E474Q (Oryctolagus cuniculus, UniProt P00178, E474Q).
T6 sequence (P00178 with tags, fused parts or gaps E474Q limits assumed): T1 sequence (P00178 with tags, fused parts or gaps limits assumed) with E455Q
Described as above. The data set is classed as biochemical, rabbit (Oryctolagus cuniculus).

The target in data set [4] is T7, P450 2B4 H172F (Oryctolagus cuniculus, UniProt P00178, H172F).
T7 sequence (P00178 with tags, fused parts or gaps H172F limits assumed): T1 sequence (P00178 with tags, fused parts or gaps limits assumed) with H153F
The experiment in a line: Spectral binding titration of imidazole ligands. To be noted: 2B4 H172F versus wild type. More on the design: species or system rabbit (Oryctolagus cuniculus). The method, boiled down: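 Protein was the His-tagged 2B4dH construct (single mutants or wild type), expressed in TOPP3 cells and Ni-NTA purified. Spectra 350–700 nm recorded after serial 5 μl additions of 100 μM 4-CPI or bifonazole. Ks came from a tight-binding equation fit, and the 4-CPI/bifonazole Ks ratio was calculated.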

Data set [5] concerns the target T2, P450 2B4 H172A. It counts as biochemical, rabbit (Oryctolagus cuniculus).
Data set [6] has as its target T3, P450 2B4 H172Q. The data set is classed as biochemical, rabbit (Oryctolagus cuniculus).
The test system of another data set is P450 2B4 mutants. The data set is classed as biochemical, rabbit (Oryctolagus cuniculus). To be noted: each mutant except the inactive H172F.
Data set [7] deals with T7, P450 2B4 H172F.
Data set [8] deals with T7, P450 2B4 H172F. This is another data set of the same source.
Data set [9] addresses T5, P450 2B4 E474D. The data set is classed as biochemical, rabbit (Oryctolagus cuniculus).

Changes are numbered by the printed parent chain.

Take `c1ccc(-c2ccc(C(c3ccccc3)n3ccnc3)cc2)cc1` (stereo not drawn) [Bifonazole, bifonazole]: the 50% inhibitory concentration (IC50) was 900 nM at P450 2B4 wild type; 580 nM at P450 2B4 H172A [1]; 760 nM at P450 2B4 H172Q [2]; 620 nM against P450 2B4 E474D [3]; 810 nM against P450 2B4 E474Q. The IC50 at 10 min on P450 2B4 L437A was determined as 50 nM. On P450 2B4 H172F [4], the “Ks (spectral dissociation constant) higher than wild type 2B4” value is listed as ~ 20 times.
Consider `COc1ccc2c(C(F)(F)F)cc(=O)oc2c1` [7-MFC, 7-methoxy-4-(trifluoromethyl)coumarin], for which the “decrease (change) in kcat versus wild type” value on P450 2B4 H172A [5] and at P450 2B4 H172Q [6] was ~ 2 fold throughout. Besides, in the data set with P450 2B4 mutants, the “change in KM versus wild type” value is recorded as under 2 fold. In addition, at P450 2B4 H172F [7], the “substrate turnover (activity)” value is “inactive”. On P450 2B4 H172F [8], the kcat stood at 0 s⁻¹.
With `CCOc1ccc2c(C(F)(F)F)cc(=O)oc2c1` [7-EFC, 7-ethoxy-4-(trifluoromethyl)coumarin], on P450 2B4 E474D [9], the “decrease (change) in kcat versus wild type” value is given as over 20 fold. In addition, the “substrate turnover (activity)” value on P450 2B4 H172F [7] was “inactive”. The kcat on P450 2B4 H172F [8] is 0 s⁻¹.

By IC50 is commonly meant the midpoint of a concentration-inhibition curve. A high value points to weaker potency in that assay. In general, kcat refers to the number of substrate molecules converted per active site and unit of time at saturation.

Source of the values: PMC3911823 (The FEBS journal, 2011).
